BaF3 tox: parental Ba/F3 cell viability inhibition, counter-screen for JAK2V617F inhibitor project, murine pro-B, CellTiter-Glo luminescence. CellTiter-Glo ATP luminescence. 220,000 tested, 1.1% active. inhibition, % at 5.6 µM;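 active = inhibition above a per-campaign cutoff, the mean inhibition of all tested compounds plus 3 SD, cut at about 27% in these data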;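 note: 0% = DMSO wells and 100% = JAK Inhibitor I control wells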
MT stabilize HCS: microtubule stabilizers in HeLa cells, primary screen, imaging, high-content imaging; HeLa tubulin immunostaining HCS, 24 h; share of cells brighter than vehicle mean+2SD; % tubulin-high responders, % at 10 µM; 200,000 tested, 0.83% active;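 active = plate Z-score above 3 for both tubulin-high and condensed-nucleus cell shares, with cell loss under 80%, at 10 µM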;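 note: anti alpha tubulin signal scored within the nucleus-defined area of each cell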
Ba/F3 V617F tox: reduced viability of JAK2V617F-dependent Ba/F3 cells, primary screen, JAK2V617F inhibitor project, cell-based, Ba/F3 EpoR-JAK2V617F, luminescence | 220,000 tested, 1.1% active | inhibition, % at 5.6 µM | ATP luminescence;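 active = inhibition above the campaign mean plus 3 SD over all tested compounds, cut at about 24% in these data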;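 note: cytokine-independent growth of Ba/F3 cells driven by EpoR plus mutant JAK2; 0% = DMSO-treated cells and 100% = JAK inhibitor I control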
IEC-6 tox: cytotoxicity in IEC-6 intestinal epithelial cells, primary screen, cytotoxicity control for KLF5 inhibitor project, cell-based, luminescence; IEC-6 cytotoxicity, luminescence viability; inhibition, % at 5 µM; 290,000 tested, 0.78% active; in the data active = inhibition above about 22%;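 note: 0% = plate median of test compound wells and 100% = cytotoxic reference compound wells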
b-catenin transl: modulators of beta-catenin nuclear translocation, primary screen, imaging, HeLa cells, immunofluorescence, high-content | 190,000 tested, 0.3% active | nuclear translocation activity, % at 5 µM | AID 1665, 2009;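 active = nuclear translocation activity above 50% at 5 µM, with a well cell count of 50 or more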;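 note: per-cell ratio of nuclear to cytoplasmic median beta-catenin stain intensity; plate controls were DMSO negative control for no effect and GSK-3 inhibitor IX positive control for full effect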
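Signal – beta-catenin immunofluorescence imaging with DAPI · Test system – human HeLa cell line · Dosing – 5 µM primary single dose, 0.1% DMSO, 0.02–20 µM confirmation series · Measure – % activation, nuclear-to-cytoplasmic median beta-catenin signal ratio per cell · Incubation – 24 h compound exposure at 37°C, 5% CO2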
KLF5 inh: KLF5 expression inhibitors, primary screen, DLD-1 cells, luminescence. AID 1700, 2009. inhibition, % at 5 µM. DLD-1 KLF5 promoter-luciferase reporter. 290,000 tested, 0.23% active;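 active = inhibition above a per-plate limit of that plate's mean compound inhibition plus 3 SD, cut at about 60% in these data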;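 note: 0% = DMSO wells and 100% = LY294002 at 200 µM; higher means less KLF5 promoter-driven luciferase light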
Starred values were filed as active, the others as inactive; x = not tested or not shown. A selection: hits, their analogues and other compounds. The true share with any hit is near 2.1%.

SMILES	BaF3 tox	MT stabilize HCS	Ba/F3 V617F tox	IEC-6 tox	b-catenin transl	KLF5 inh
COCCN(Cc1cc2ccc(C)c(C)c2nc1Cl)C(=O)N1CCOCC1	2	2	0	-5	1	-1
C=CCn1c(C)cc(C(=O)CN2NS(=O)(=O)c3ccccc3C2=O)c1C	17	8.6*	4	-2	2	-88
Cc1c(Cc2ccccc2)sc(/N=C/c2ccc3ccccc3c2)c1C(N)=O	2	19*	-3	8	101*	5
O=C(Nc1cccn(Cc2c(F)cccc2Cl)c1=O)NC1CCCCC1	2	17*	-1	-5	-1	-6
CC(=O)NCCC(=O)N1CCCC(N(C)CCc2ccccc2)C1 (centres undefined)	x	x	x	6	x	-14
CC[N+](C)(C)CCN(Cc1ccc(Cl)cc1)c1ccccn1	39*	2	27*	-3	-2	-11
CCc1ccc(NC(=O)CCS(=O)(=O)c2ccc3c(c2)CCN3C(C)=O)cc1	x	x	x	7	x	-5
CCOC(=O)C1=C2NC(=O)c3ccccc3N2C(=O)C1	0	3	-1	2	0	13
COc1ccc(NC(=O)Cc2ccccc2)cn1	2	2	-3	2	1	-4
Cc1cc(C)cc(C(=O)OCC(=O)NCC(F)(F)F)c1	9	3	8	3	x	-8
O=[N+]([O-])c1ccc(N/N=C/c2c[nH]c3ccccc23)cc1	32*	4	52*	11	1	-11
COc1cccc(C(=O)NC2CCNCC2)c1	x	x	x	1	x	-69
Cc1ccc2nc(NC3=NCN(Cc4ccc5c(c4)OCO5)CN3)nc(C)c2c1	70*	3	63*	9	x	6
CC(C)(C)C1CCC(OC(=O)C[N+]2(C)CCCCC2)CC1 (centres undefined)	41*	4	32*	-3	0	-15
CCOc1ccc(C(O)(CCC(C)C)C(CN2CCOCC2)c2ccccc2)cc1 (centres undefined)	x	x	x	-3	x	-16
CCc1ccc(NSc2ccccc2[N+](=O)[O-])cc1	0	46*	0	11	1	-24
Cc1ccc(Oc2ccc(S(=O)(=O)N3CCOCC3)cc2C(N)=O)c(-n2nc3ccccc3n2)c1	1	27*	-2	2	0	-14
COc1cc(-c2noc(C)c2/C=C/c2ccc(C(=O)O)cc2)cc(OC)c1OC	x	x	x	-5	x	-5
Cc1ccc(OCc2n[nH]c(=S)n2C2CCCCC2)cc1	6	2	-1	1	-2	-37
CCN1CCN(C(=S)Nc2ccc(Cl)cc2)CC1	35*	4	25*	-1	0	14
O=C1NC(=Nc2ccccc2)SC1Cc1cccc(Cl)c1Cl (centres undefined)	6	5	0	0	3	-21
Cc1ccc(NC(=S)NNC(=O)CSc2nc3ccccc3c(=O)n2-c2ccc(C)cc2)cc1	43*	2	2	-1	1	25
CCN(CC)C(=O)c1ccc(-c2nnc(OC)c3ccccc23)cc1	-4	x	0	6	0	-21
O=C(Nc1cccnc1)c1ccco1	6	2	1	-4	x	-8
CCOCCCNC(=O)c1ccc2c(c1)N=C(CC)c1cc(Br)ccc1S2	95*	5	92*	93*	52*	74*
SMILES	BaF3 tox	MT stabilize HCS	Ba/F3 V617F tox	IEC-6 tox	b-catenin transl	KLF5 inh
Cc1nc([N+](=O)[O-])c(Br)n1CC(=O)c1ccc(F)cc1	-8	2	37*	18	0	-16
COc1ccc(NC(=O)CCCN2C(=O)C3CC=CCC3C2=O)cc1 (centres undefined)	x	x	x	-4	x	-30
O=C(Nc1ccc(Cl)cc1)NC1CCCc2ccccc21 (centres undefined)	2	30*	-3	5	x	-34
CC[n+]1c(C)cc2c(sc3ccccc32)c1C	71*	7	88*	0	-3	-37
c1sc2[n+](c1C13CC4CC(CC(C4)C1)C3)CCS2	61*	3	63*	6	x	-4
Cc1onc(-c2ccccc2)c1C(=O)Nc1sc2c(c1C#N)CCC(C)C2 (centres undefined)	1	27*	5	8	0	-28
O=[N+]([O-])c1ccccc1N/N=C/c1c[nH]c2ccccc12	4	2	0	16	x	-30
COc1cccc(-n2c(-c3cccc(S(=O)(=O)N(C)C)c3)n[nH]c2=S)c1	5	2	1	3	-1	-11
Cc1ccc(-c2nn3cnnc3c3ccccc23)cc1	82*	3	1	3	-1	-10
COc1ccc2[nH]c(=O)c(CN(C)C(=O)c3ccncc3)cc2c1	-1	2	-4	3	-5	-7
Cc1cs/c(=N/C(=S)Nc2ccccc2)n1C	5	3	0	0	1	-103
COc1cc(NC(=O)N[C@@H](Cc2c[nH]c3ccccc23)C(=O)O)c(C(=O)O)cc1OC	x	x	x	3	x	-8
N/C(=N\OC(=O)c1ccc(=O)n(Cc2ccccc2)c1)c1ccccn1	10	2	1	-1	2	-49
CC1CCC(C(C)C)C(OCC(O)C[N+]2(C)CCCCC2)C1 (centres undefined)	50*	2	28*	2	0	-33
Clc1ccc(-c2c[n+](Cc3ccc(Br)cc3)c3n2CCCCC3)cc1	69*	x	62*	0	1	-18
FC(F)Oc1ccc(-c2c[n+]3c(n2-c2ccccc2)CCCCC3)cc1	60*	x	64*	-2	0	-10
O=C(COC(=O)Cc1ccc(S(=O)(=O)N2CCOCC2)s1)NCc1ccc(Cl)cc1	5	1	-1	-1	-3	-11
CCOCCCNC(=O)CCn1nc(-c2ccc(Cl)cc2)ccc1=O	x	x	x	-5	x	-17
O=C(Nc1nc(-c2ccc(-c3ccccc3)cc2)cs1)C1CCCO1 (centres undefined)	8	42*	6	-1	x	-4
CCN(CC)c1ccc(N=Cc2ccc(N(CC)CC)cc2O)cc1	7	1	1	-3	5	-32
Cc1cc(C(F)F)n2nc(C(=O)Nc3ccccc3Br)nc2n1	-2	2	-3	-1	-1	-31
